{"source": "ChEMBL document CHEMBL4689842", "about": "“EUbOPEN Chemogenomics Library wave 1” (2021)", "key": {"Fibroblast": {"test_system": "Fibroblast", "assay": "Multiplex assay against human fibroblast", "type": "toxicity, cell-based", "conditions": "10 µM, compound concentration 10 uM", "in_short": "(§1)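 Four dyes were applied at seeding to live cells: Hoechst33342, BioTracker Green Microtubule Cytoskeleton Dye, MitoTracker Red and Annexin V Alexa Fluor 680. Imaging after compound addition used a CQ1 microscope at 37°C and 5% CO2. CellPathfinder machine-learning gating then sorted cells into Hoechst high-intensity objects or normal cells, normal cells into healthy, pyknosed or fragmented nuclei, and pyknosed cells into mitotic or apoptotic, with tubulin, mitochondrial-mass and membrane-permeability phenotypes given as per cents of healthy-nucleus cells.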"}, "HEK-293T": {"test_system": "HEK-293T", "assay": "Multiplex assay against HEK293T", "type": "toxicity, cell-based", "conditions": "human, 10 µM, compound concentration 10 uM", "in_short": "as §1"}}, "note": "Several values for one entry are separate records, joined by “and”; a condition that tells them apart may be missing. Equal entries are not always repeated.", "data": [{"compound": "O=C(O)c1ccc2c(c1)nc(Nc1cccc(Cl)c1)c1ccncc12", "note": "[SILMITASERTIB]", "values": [{"measurement": "Population Apoptotic (%)", "setting": "Fibroblast; 12 h, replicate 1", "result": "75% and 73%"}, {"measurement": "Population Fragmented Nuclei (%)", "setting": "Fibroblast; 12 h, replicate 1", "result": "29% and 31%"}, {"measurement": "Population Healthy Nuclei (%)", "setting": "Fibroblast; 12 h, replicate 1", "result": "56% and 60%"}, {"measurement": "Population Hoechst High Intensity Objects (%)", "setting": "Fibroblast; 12 h, replicate 1", "result": "20% and 12%"}, {"measurement": "Population Membrane Permeable-Phenotype (%)", "setting": "Fibroblast; 12 h, replicate 1", "result": "10% and 4%"}, {"measurement": "Population Mitochondria Different-Phenotype (%)", "setting": "Fibroblast; 12 h, replicate 1", "result": "2% and 3%"}, {"measurement": "Population Mitotic Cells (%)", "setting": "Fibroblast; 12 h, replicate 1", "result": "25% and 26%"}, {"measurement": "Population Normal (%)", "setting": "Fibroblast; 12 h, replicate 1", "result": "79% and 87%"}, {"measurement": "Population Pyknosed Nuclei (%)", "setting": "Fibroblast; 12 h, replicate 1", "result": "14% and 7%"}, {"measurement": "Population Tubulin-Different-Phenotype (%)", "setting": "Fibroblast; 12 h, replicate 1", "result": "6% and 4%"}, {"measurement": "Total Cell Count", "setting": "Fibroblast; 12 h, replicate 1", "result": "314 and 234"}, {"measurement": "Population Apoptotic (%)", "setting": "Fibroblast; 12 h, replicate 2", "result": "33% and 60%"}, {"measurement": "Population Fragmented Nuclei (%)", "setting": "Fibroblast; 12 h, replicate 2", "result": "60% and 64%"}, {"measurement": "Population Healthy Nuclei (%)", "setting": "Fibroblast; 12 h, replicate 2", "result": "33% and 25%"}, {"measurement": "Population Hoechst High Intensity Objects (%)", "setting": "Fibroblast; 12 h, replicate 2", "result": "30% and 32%"}, {"measurement": "Population Membrane Permeable-Phenotype (%)", "setting": "Fibroblast; 12 h, replicate 2", "result": "17% and 15%"}, {"measurement": "Population Mitochondria Different-Phenotype (%)", "setting": "Fibroblast; 12 h, replicate 2", "result": "11% and 7%"}, {"measurement": "Population Mitotic Cells (%)", "setting": "Fibroblast; 12 h, replicate 2", "result": "66% and 40%"}, {"measurement": "Population Normal (%)", "setting": "Fibroblast; 12 h, replicate 2", "result": "69% and 67%"}, {"measurement": "Population Pyknosed Nuclei (%)", "setting": "Fibroblast; 12 h, replicate 2", "result": "5% and 9%"}, {"measurement": "Population Tubulin-Different-Phenotype (%)", "setting": "Fibroblast; 12 h, replicate 2", "result": "29% and 23%"}, {"measurement": "Total Cell Count", "setting": "Fibroblast; 12 h, replicate 2", "result": "73 and 76"}, {"measurement": "Population Apoptotic (%)", "setting": "Fibroblast; 24 h, replicate 1", "result": 53, "unit": "%"}, {"measurement": "Population Fragmented Nuclei (%)", "setting": "Fibroblast; 24 h, replicate 1", "result": "32% and 26%"}, {"measurement": "Population Healthy Nuclei (%)", "setting": "Fibroblast; 24 h, replicate 1", "result": "53% and 60%"}, {"measurement": "Population Hoechst High Intensity Objects (%)", "setting": "Fibroblast; 24 h, replicate 1", "result": "19% and 17%"}, {"measurement": "Population Membrane Permeable-Phenotype (%)", "setting": "Fibroblast; 24 h, replicate 1", "result": 5, "unit": "%"}, {"measurement": "Population Mitochondria Different-Phenotype (%)", "setting": "Fibroblast; 24 h, replicate 1", "result": 2, "unit": "%"}, {"measurement": "Population Mitotic Cells (%)", "setting": "Fibroblast; 24 h, replicate 1", "result": 46, "unit": "%"}, {"measurement": "Population Normal (%)", "setting": "Fibroblast; 24 h, replicate 1", "result": "80% and 82%"}, {"measurement": "Population Pyknosed Nuclei (%)", "setting": "Fibroblast; 24 h, replicate 1", "result": "14% and 13%"}, {"measurement": "Total Cell Count", "setting": "Fibroblast; 24 h, replicate 1", "result": "314 and 235"}, {"measurement": "Population Apoptotic (%)", "setting": "Fibroblast; 24 h, replicate 2", "result": "66% and 50%"}, {"measurement": "Population Fragmented Nuclei (%)", "setting": "Fibroblast; 24 h, replicate 2", "result": 62, "unit": "%"}, {"measurement": "Population Healthy Nuclei (%)", "setting": "Fibroblast; 24 h, replicate 2", "result": "26% and 29%"}, {"measurement": "Population Hoechst High Intensity Objects (%)", "setting": "Fibroblast; 24 h, replicate 2", "result": "27% and 33%"}, {"measurement": "Population Membrane Permeable-Phenotype (%)", "setting": "Fibroblast; 24 h, replicate 2", "result": "14% and 6%"}, {"measurement": "Population Mitotic Cells (%)", "setting": "Fibroblast; 24 h, replicate 2", "result": "33% and 50%"}, {"measurement": "Population Normal (%)", "setting": "Fibroblast; 24 h, replicate 2", "result": "72% and 66%"}, {"measurement": "Population Pyknosed Nuclei (%)", "setting": "Fibroblast; 24 h, replicate 2", "result": "11% and 7%"}, {"measurement": "Population Tubulin-Different-Phenotype (%)", "setting": "Fibroblast; 24 h, replicate 2", "result": "21% and 31%"}, {"measurement": "Total Cell Count", "setting": "Fibroblast; 24 h, replicate 2", "result": "73 and 81"}, {"measurement": "Population Apoptotic (%)", "setting": "HEK-293T; 12 h, replicate 1", "result": "24% and 17%"}, {"measurement": "Population Fragmented Nuclei (%)", "setting": "HEK-293T; 12 h, replicate 1", "result": "14% and 17%"}, {"measurement": "Population Healthy Nuclei (%)", "setting": "HEK-293T; 12 h, replicate 1", "result": "67% and 65%"}, {"measurement": "Population Hoechst High Intensity Objects (%)", "setting": "HEK-293T; 12 h, replicate 1", "result": "10% and 15%"}, {"measurement": "Population Membrane Permeable-Phenotype (%)", "setting": "HEK-293T; 12 h, replicate 1", "result": "8% and 6%"}, {"measurement": "Population Mitochondria Different-Phenotype (%)", "setting": "HEK-293T; 12 h, replicate 1", "result": "5% and 4%"}, {"measurement": "Population Mitotic Cells (%)", "setting": "HEK-293T; 12 h, replicate 1", "result": "76% and 82%"}, {"measurement": "Population Normal (%)", "setting": "HEK-293T; 12 h, replicate 1", "result": "89% and 84%"}, {"measurement": "Population Pyknosed Nuclei (%)", "setting": "HEK-293T; 12 h, replicate 1", "result": 17, "unit": "%"}, {"measurement": "Population Tubulin-Different-Phenotype (%)", "setting": "HEK-293T; 12 h, replicate 1", "result": "7% and 6%"}, {"measurement": "Total Cell Count", "setting": "HEK-293T; 12 h, replicate 1", "result": "624 and 579"}, {"measurement": "Population Apoptotic (%)", "setting": "HEK-293T; 12 h, replicate 2", "result": "11% and 7%"}, {"measurement": "Population Fragmented Nuclei (%)", "setting": "HEK-293T; 12 h, replicate 2", "result": "8% and 10%"}, {"measurement": "Population Healthy Nuclei (%)", "setting": "HEK-293T; 12 h, replicate 2", "result": "84% and 85%"}, {"measurement": "Population Hoechst High Intensity Objects (%)", "setting": "HEK-293T; 12 h, replicate 2", "result": "3% and 2%"}, {"measurement": "Population Membrane Permeable-Phenotype (%)", "setting": "HEK-293T; 12 h, replicate 2", "result": "4% and 1%"}, {"measurement": "Population Mitochondria Different-Phenotype (%)", "setting": "HEK-293T; 12 h, replicate 2", "result": 9, "unit": "%"}, {"measurement": "Population Mitotic Cells (%)", "setting": "HEK-293T; 12 h, replicate 2", "result": "88% and 92%"}, {"measurement": "Population Normal (%)", "setting": "HEK-293T; 12 h, replicate 2", "result": "96% and 97%"}, {"measurement": "Population Pyknosed Nuclei (%)", "setting": "HEK-293T; 12 h, replicate 2", "result": "6% and 3%"}, {"measurement": "Total Cell Count", "setting": "HEK-293T; 12 h, replicate 2", "result": "1391 and 1841"}, {"measurement": "Population Apoptotic (%)", "setting": "HEK-293T; 24 h, replicate 1", "result": "28% and 16%"}, {"measurement": "Population Fragmented Nuclei (%)", "setting": "HEK-293T; 24 h, replicate 1", "result": 14, "unit": "%"}, {"measurement": "Population Healthy Nuclei (%)", "setting": "HEK-293T; 24 h, replicate 1", "result": "77% and 74%"}, {"measurement": "Population Hoechst High Intensity Objects (%)", "setting": "HEK-293T; 24 h, replicate 1", "result": "6% and 14%"}, {"measurement": "Population Membrane Permeable-Phenotype (%)", "setting": "HEK-293T; 24 h, replicate 1", "result": 10, "unit": "%"}, {"measurement": "Population Mitochondria Different-Phenotype (%)", "setting": "HEK-293T; 24 h, replicate 1", "result": "5% and 3%"}, {"measurement": "Population Mitotic Cells (%)", "setting": "HEK-293T; 24 h, replicate 1", "result": "71% and 84%"}, {"measurement": "Population Normal (%)", "setting": "HEK-293T; 24 h, replicate 1", "result": "93% and 85%"}, {"measurement": "Population Pyknosed Nuclei (%)", "setting": "HEK-293T; 24 h, replicate 1", "result": "8% and 9%"}]}]}
